Results reported in PubChem BioAssay AID488902 (Broad Institute, 2010).
Activity calls are given as the source filed them.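 Rule for the calls: active = rising caspase curve whose AC50 is at most ten times the top dose tested; inconclusive = flat fit between 30 and 70%, or a poor fit; inactive = the rest.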

Tested on: not listed separately
Test: caspase activation in wild-type MEFs, dose response, counter-screen for A1 (Bcl2-A1) inhibitor project, cell-based, wild-type MEF, Caspase-Glo luminescence, dry powder (AID 488902)
Details: wild-type MEF caspase activation, Caspase-Glo luminescence, 3 h; at 135 µM (top of the series)
Summary of the method: (§1)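 Material – wild-type mouse embryonic fibroblasts, unprimed by A1-BIM, not A1-dependent · Quantity – 2500 cells/well · Buffer or medium – RPMI-1640 plus 10% FBS · Dosing – compound dose series, 100 nL pin transfer · Incubation – compound 3 h at 37 °C, 5% CO2, caspase reagent 1 h · Signal – CaspaseGlo luminescence · Measure – caspase activation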

Question: With `CC(=O)N[C@H]1[C@H](O[C@H]2CC[C@@]3(C)C(CC[C@]4(C)C3CC=C3[C@@H]5CC(C)(C)CC[C@]5(C(=O)OC5OCC(O)C(O)C5O)C(O)C[C@]34C)C2(C)C)O[C@H](COC2OCC(O)C(OC3OCC(O)C(O)C3O)C2O)[C@@H](O[C@@H]2O[C@@H](C)[C@H](O)[C@@H](O)[C@H]2O[C@@H]2O[C@@H](C)[C@H](O)[C@@H](O)[C@H]2O)[C@@H]1O` (stereo not given in full) as the compound, how does the caspase activation read?
Answer: -0.32% (inactive)

Same assay, conditions: wild-type MEF caspase activation, Caspase-Glo luminescence, 3 h; at 150 µM (top of the series)

Question: For `CCc1nnc(NC(=O)c2nc(S(=O)(=O)Cc3ccccc3)ncc2Cl)s1`, which caspase activation is on record?
Answer: -0.316% (inactive)

Question: For `COc1cccc(C(=O)C(C#N)=C(SC)SC)c1`, which caspase activation is on record?
Answer: -1.91% (inactive)

Question: Which caspase activation does the source give for `C/C1=C/C(=O)O[C@@H]2C[C@@H](CC[C@H](C)/C=C\CC1)O[C@@](O)(C1CSC(=O)N1)C2` (stereo not given in full) here?
Answer: 0.912% (inactive)

Question: With `CCSc1nnc(NC(=O)c2nc(S(=O)(=O)Cc3ccc(F)cc3)ncc2Cl)s1` as the compound, how does the caspase activation read?
Answer: -2.01% (inactive)

Question: With `O=C(CCl)N=c1sccn1Cc1ccccc1Cl` as the compound, how does the caspase activation read?
Answer: 0.637% (inactive)

Question: For `CC(=O)OC(C)(C)/C=C/C(=O)[C@](C)(O)C1[C@H](O)C[C@@]2(C)C3CC=C4C(C[C@H](O)C(=O)C4(C)C)[C@]3(C)C(=O)C[C@]12C` (stereo not given in full), which caspase activation is on record?
Answer: 0.64% (inactive)

Question: With `Cc1cccc(CS(=O)(=O)c2ncc(Cl)c(C(=O)Nc3nnc(C(C)C)s3)n2)c1` as the compound, how does the caspase activation read?
Answer: -1.13% (inactive)

Question: For `Cc1c(CCOC(=O)c2ccc(N3CCOCC3)c([N+](=O)[O-])c2)sc[n+]1CC#N`, which caspase activation is on record?
Answer: 0.157% (inactive)

Question: With `Cc1c(C=O)c(C=O)c(C)n1Cc1ccccc1` as the compound, how does the caspase activation read?
Answer: 1.13% (inactive)

Question: Which caspase activation does the source give for `CCOC(=O)CSC1=N/C(=C/c2ccc(-n3cncn3)cc2)C(=O)N1C(C)=O` here?
Answer: 2.7% (inactive)

Question: For `C=C1[C@@H](C)[C@H]2[C@H](Cc3ccccc3)NC(=O)[C@]23OC(=O)/C=C\[C@H](O)CCC[C@@H](C)C/C=C/[C@H]3[C@@H]1O`, which caspase activation is on record?
Answer: 0.465% (inactive)

Question: With `Cn1c(=NC(=O)CCl)sc2ccccc21` as the compound, how does the caspase activation read?
Answer: 0.0802% (inactive)

Question: With `COc1cc(/C=C(/C#N)c2nc3ccccc3[nH]2)ccc1OCC(=O)Nc1ccccc1C(C)C` as the compound, how does the caspase activation read?
Answer: 0.773% (inactive)

Question: Which caspase activation does the source give for `O=C(Oc1cccc(/C=N/Nc2nc(Nc3ccccc3)nc(N3CCOCC3)n2)c1)c1ccco1` here?
Answer: 0.0158% (inactive)

Question: Which caspase activation does the source give for `CC(C)(C)n1nc(-c2ccc(Cl)cc2)c2c(N)ncnc21` here?
Answer: 2.53% (inactive)

Question: For `Cc1ccc(Sc2c([N+](=O)[O-])c(=O)n(C)c3ccccc23)cc1`, which caspase activation is on record?
Answer: 1.56% (inactive)

Question: With `Nc1nc(F)nc2c1ncn2[C@@H]1O[C@H](CO)[C@@H](O)[C@H]1O` as the compound, how does the caspase activation read?
Answer: -0.43% (inactive)

Question: Which caspase activation does the source give for `Cc1ccc(CS(=O)(=O)c2ncc(Cl)c(C(=O)Nc3nnc(C(C)C)s3)n2)cc1` here?
Answer: -1.41% (inactive)

Question: Which caspase activation does the source give for `C=C1[C@@H](C)[C@H]2[C@H](Cc3ccccc3)NC(=O)[C@]23[C@H](OC(C)=O)/C=C/[C@](C)(O)C(=O)[C@@H](C)C/C=C/[C@H]3[C@@H]1O` here?
Answer: -0.119% (inactive)

Tested on: wild-type MEF caspase activation, Caspase-Glo luminescence, 3 h
Test: as above
Details: not given
Summary of the method: as §1

Question: With `Cc1cc(C(=O)CCl)c(C)n1CCc1ccc(Cl)cc1` as the compound, how does the AC50 read?
Answer: 16.3 µM

Question: Which AC50 does the source give for `COc1ccc(N(C(=O)CCl)C(C(=O)NCCc2ccccc2)c2cccs2)cc1Cl` (stereo not given) here?
Answer: 15.5 µM

Question: With `Cc1cccc(NC(=O)/C(C#N)=C/c2cn(CC(=O)NCc3ccco3)c3ccccc23)c1` as the compound, how does the AC50 read?
Answer: 4.34 µM

Question: With `COc1cc(CN2CCN(c3cc(C)ccc3C)CC2)ccc1O` as the compound, how does the AC50 read?
Answer: > 150 µM (inactive)

Question: With `CCc1cc2c(=O)c(-c3cnn(-c4ccccc4)c3)c(C)oc2cc1OCC(=O)Nc1cccc(C)c1` as the compound, how does the AC50 read?
Answer: 2.93 µM
